TCR CD3 inh: inhibitors of human TCR-CD3 interaction, primary screen, biochemical, fluorescence, TAMRA-labeled TCR probe; AID 651800, 2012; T-cell receptor (TCR); 0.37% of 360,000 active; inhibition, % at 9.4 µM; in the data active = inhibition above about 19%;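 also: recombinant mutant TCR 2C K166C tagged with TAMRA read by polarization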
mABHD4 FP: ABHD4 inhibitors, primary screen, biochemical, fluorescence polarization, mouse | purified mABHD4, FP-Rh probe fluorescence polarization | 0.54% of 370,000 active | (Lyso)-N-acylphosphatidylethanolamine lipase (Mus musculus), Q8VD66 | inhibition, % at 8.92 µM;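 active = inhibition exceeding the mean over every tested compound plus 3 SD, cut at about 30% in these data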
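Test system: mouse ABHD4 enzyme, wild type. Reagent: FP-Rh fluorescent activity-based probe, added after compound pre-incubation. Timing: pre-incubation 45 min, probe exposure 60 min, at 25 °C. Technique: FP readout, ex 525 nm / em 598 nm. Benchmarks: high control S159A mutant with DMSO, low control median of compound wells.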
HTRA1 inhibitor: HTRA1 serine protease inhibitors, primary screen, biochemical, fluorescence polarization, HTS; 0.5% of 340,000 active; inhibition, % at 5.96 µM; Q92743; AID 504803, 2011; recombinant HTRA1, FP-rhodamine activity-based probe; in the data active = inhibition above about 36%
PRMT1 FP inh: PRMT1 methyltransferase inhibitors, primary screen, biochemical, fluorescence polarization. Protein arginine N-methyltransferase 1 (Homo sapiens), Q99873. AID 652257, 2013. inhibition, % at 2.79 µM. 1.3% of 370,000 active. recombinant PRMT1, activity-based probe fluorescence polarization;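 active = inhibition above about 21% made by adding two undisclosed values, limit read from the data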
SIAE primary: human SIAE inhibitors, primary screen, biochemical, fluorescence polarization, FP-Rh probe, 1536-well HTS; Sialate O-acetylesterase (Homo sapiens), Q9HAT2; SIAE FP-Rh probe binding; inhibition, % at 9.66 µM; 0.69% of 370,000 active;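 active = inhibition above a cutoff: mean of compounds within the control limits plus 3 SD of those, cut at about 17% in these data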
Target sequence (Q9HAT2 whole entry, looked up): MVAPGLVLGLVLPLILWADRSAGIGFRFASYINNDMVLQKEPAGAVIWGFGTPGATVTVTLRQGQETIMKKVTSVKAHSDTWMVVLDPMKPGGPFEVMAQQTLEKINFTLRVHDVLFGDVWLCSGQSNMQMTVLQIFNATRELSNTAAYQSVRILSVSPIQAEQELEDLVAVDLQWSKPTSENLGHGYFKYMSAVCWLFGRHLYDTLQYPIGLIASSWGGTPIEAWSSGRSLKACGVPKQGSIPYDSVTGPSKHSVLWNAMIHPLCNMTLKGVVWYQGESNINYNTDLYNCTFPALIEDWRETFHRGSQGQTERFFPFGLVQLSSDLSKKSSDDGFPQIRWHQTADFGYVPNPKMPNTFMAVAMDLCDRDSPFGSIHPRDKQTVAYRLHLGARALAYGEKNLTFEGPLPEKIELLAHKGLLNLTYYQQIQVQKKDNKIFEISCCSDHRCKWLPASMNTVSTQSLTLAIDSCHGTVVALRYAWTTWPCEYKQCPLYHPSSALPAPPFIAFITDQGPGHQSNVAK
HTRA1 conf: HTRA1 protease inhibitors, retest, confirmation, biochemical, fluorescence polarization | shares compounds with HTRA1 inhibitor | recombinant HTRA1, FP-rhodamine activity-based probe | inhibition, % at 5.96 µM | 66% of 1,600 active | AID 540248, 2011;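 active = mean inhibition over three repeats above a set limit taken from the earlier primary screen, cut at about 37% in these data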;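 also: inhibitors block probe binding so polarization drops and inhibition rises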
Large screens that a line does not name were inactive (follow-up assays come after a bar, where shown). Rows were chosen to be rich in hits. Some 2.6% of all compounds tested hit in one or more screens of this group.

O=C1CC(Nc2ccc(N3CCOCC3)cc2)C(=O)N1Cc1ccccc1 (stereo not given)	mABHD4 FP 49, HTRA1 inhibitor 49, SIAE primary 18 | HTRA1 conf inactive
CC(COc1ccc(C#N)cc1)CN1CCC(C(O)(c2ccccc2)c2ccccc2)CC1 (stereo not given)	none (no result: TCR CD3 inh, HTRA1 inhibitor)
COc1cc(C)c2sc3ccccc3c(=O)c2c1NCCN(C)C	HTRA1 inhibitor 36 | HTRA1 conf 44
CCCCNc1c2c3c(cccc3n(C)c1=O)C(=O)c1ccccc1-2	HTRA1 inhibitor 68 (no result: TCR CD3 inh, mABHD4 FP, PRMT1 FP inh, SIAE primary) | HTRA1 conf 70
O=[N+]([O-])c1ccccc1N/N=C/c1cccc(O)c1O	HTRA1 inhibitor 48 | HTRA1 conf inactive
COc1ccccc1NC(=S)NCc1ccc2c(c1)cc(C)n2C	HTRA1 inhibitor 38 | HTRA1 conf inactive
COc1ccc(CCN2C(=O)CC(C(N)=O)SC2=Nc2ccccc2)cc1 (stereo not given)	none
Cc1ccc(C(C)C)c(OCc2ccc(C(=O)N/N=C/c3ccc(C(=O)O)cc3)cc2)c1	none
Cc1ccc(-c2nc(C3CCCN(S(=O)(=O)c4ccc(C)c(C)c4)C3)no2)cc1 (stereo not given)	none (no result: TCR CD3 inh, HTRA1 inhibitor)
CCOc1cc(/C=C2\C(=O)N(c3nc(-c4ccc(Br)cc4)cs3)N=C2c2ccccc2)ccc1O	HTRA1 inhibitor 40 (no result: TCR CD3 inh, mABHD4 FP, PRMT1 FP inh, SIAE primary) | HTRA1 conf 47
Cc1cc2cc(CNC(=S)NCc3ccccc3)ccc2n1C	HTRA1 inhibitor 49 | HTRA1 conf inactive
COc1ccc(/C=N\NC(=O)c2cc(O)c(O)c(O)c2)cc1COc1ccc(C(=O)OCC(C)C)cc1	HTRA1 inhibitor 58 | HTRA1 conf 55
CCn1c(CSc2nnc3ccccn23)nc2cc(C(=O)O)ccc21	TCR CD3 inh 67, mABHD4 FP 40, HTRA1 inhibitor 37, SIAE primary 54 | HTRA1 conf 79
Nc1[nH]c(C(=O)c2ccc(Br)cc2)c(-c2ccccc2Br)c1C(=O)NCCc1c[nH]c2ccccc12	none (no result: HTRA1 inhibitor)
Nn1c(SCc2ccc(Br)cc2)nnc1-c1n[nH]c2c1CCC2	none (no result: TCR CD3 inh, HTRA1 inhibitor)
Cc1onc(-c2ccccc2Cl)c1C(=O)NCC(=O)O	none
C/C(=N\Nc1nc(-c2cc(C)ccc2C)cs1)c1cc2c(ccc3ccccc32)oc1=O	HTRA1 inhibitor 53 | HTRA1 conf inactive
Oc1sc(C=Nc2ccccc2)c2ccccc12	none
CCOC(=O)[C@]12CCCC=C1N(CCCOC)C(=O)[C@@H]2CC(=O)NCCCN1CCCC1=O	none (no result: TCR CD3 inh, HTRA1 inhibitor)
O=C(C1CC1)N1CCc2cc(Br)c(S(=O)(=O)NCCCN3CCCCC3)cc21	none (no result: TCR CD3 inh, HTRA1 inhibitor)
CCC(=C(c1ccc(OC)cc1)c1ccc(OC)cc1)c1cn(CC(O)CN2CCN(C)CC2)c2ccccc12 (stereo not given)	HTRA1 inhibitor 37 | HTRA1 conf 39
O=C1CCC[C@H]2C[C@H](NCc3ccc(Cl)cc3)CC[C@]23CCCN13	none (no result: TCR CD3 inh, HTRA1 inhibitor)
COc1cccc2c1C(=N)c1c(O)c3c(c(O)c1C2=O)CC(O)(C(C)=O)CC3OC1CC(N)C(O)C(C)O1 (stereo not given)	HTRA1 inhibitor 41 (no result: TCR CD3 inh, mABHD4 FP, PRMT1 FP inh, SIAE primary) | HTRA1 conf 43
O=C(N/N=C/c1ccc(-c2ccc(S(=O)(=O)Nc3ncccn3)cc2)o1)c1cc2ccccc2cc1O	HTRA1 inhibitor 57 | HTRA1 conf 66
CCn1c(/C=C/c2ccc(O)c(O)c2)nc2ccccc2c1=O	HTRA1 inhibitor 59 | HTRA1 conf 112
CC(=O)c1ccc(NC(=O)CC2Nc3cccc4cccc(c34)NC2=O)cc1 (stereo not given)	HTRA1 inhibitor 57 | HTRA1 conf inactive
Oc1cc(Nc2ccncc2)cc2cccnc12	HTRA1 inhibitor 43 | HTRA1 conf 37
c1ccc(CN2CCC(=NNc3nc4ccccc4[nH]3)CC2)cc1	HTRA1 inhibitor 37 | HTRA1 conf inactive
CCc1c2c(nc3ccc(OC(=O)N4CCC(N5CCCCC5)CC4)cc13)-c1cc3c(c(=O)n1C2)COC(=O)[C@]3(O)CC	none
Cc1cc(C)cc(C(=O)OCCN(C)C2CN(Cc3cn(Cc4ccccc4C(F)(F)F)nn3)S(=O)(=O)C2)c1 (stereo not given)	none (no result: TCR CD3 inh, HTRA1 inhibitor)
c1ccc(OCCNc2ccn3nc(-c4ccccc4)cc3n2)cc1	none (no result: HTRA1 inhibitor)
Cc1cccc(Nc2ncnc(N)c2[N+](=O)[O-])n1	none
O=C(/C(=N/N=C/c1ccc(O)c(O)c1)c1ccccc1)c1ccccc1	HTRA1 inhibitor 41 | HTRA1 conf 78

From PubChem BioAssay
